Results pooled from the literature.
Target: Platelet-derived growth factor receptor beta (PDGFRB, Homo sapiens, UniProt P09619)

Structure (SMILES) | assay | conditions | endpoint | result
CCN(CC)CCNC(=O)c1c(C)[nH]c(/C=C2\C(=O)Nc3ccc(Cl)cc32)c1C | enzyme activity, inhibitor | 0.5 µM | remaining activity | 9.28%
Cc1[nH]c(/C=C2\C(=O)Nc3ccc(F)cc32)c(C)c1C(=O)N[C@H]1CCN(C(=O)N(C)C)C1 | enzyme activity, inhibitor | 1 µM | remaining activity | 18%
CC(C)(O)c1cncc(-c2nc3ccc(F)cc3n2C2CC2)c1 | cell-free assay, competition with immobilised ligand | 1 µM | remaining binding | 100%
CS(=O)(=O)Nc1cccc(-c2csc(NC(=O)CSc3nc4nccnc4c(=O)n3CCc3ccccc3)n2)c1 | enzyme activity, inhibitor | 10 µM | inhibition | 7%
COc1cc2c(cc1OC)-c1[nH]nc(Nc3cccc(F)c3)c1C2 | cell-free assay | 0.5 µM | remaining signal | 45.3%
CC(C)(O)[C@H]1CC[C@H](Nc2ccc3ncc(-c4cccc(C(F)(F)F)c4)n3n2)CC1 | enzyme activity, inhibitor | 1 µM | remaining activity | 81%
Cc1ccc(C(=O)NCc2ccsc2)cc1C#Cc1cn(C(C)C)c2ncnc(N)c12 | enzyme activity, inhibitor | 1 µM | activity vs control | 20%
Oc1cccc(-c2nc(N3CCOCC3)c3oc4ncccc4c3n2)c1 | cell-free assay | 0.5 µM | remaining signal | 99.2%
O=[N+]([O-])c1cccc2[nH]c(CNc3nc(N4CCOCC4)nc4c3ncn4-c3ccsc3)nc12 | binding, competition with immobilised ligand | 10 µM | binding vs control | 8.2%
CC(C)(C)c1nc2c(s1)c1nc(N)ncc1c1ccc(NS(=O)(=O)c3c(F)cccc3F)c(F)c12 | enzyme activity, inhibitor, radiometric | 1 µM | remaining activity | 105%
CN(C)c1ncnc(-c2ccc3nc(Nc4cc(CN5CCN(C(=O)CC(F)(F)F)CC5)ccn4)[nH]c3c2)c1Cl | cell-free assay, competition with immobilised ligand | 1 µM | remaining binding | 100%
Cc1sc(C(=O)NC2COC2)cc1-n1cc(NC(=O)Nc2c(F)cccc2Cl)cn1 | enzyme activity, inhibitor | 10 µM | remaining activity | 97.9%
O=C(Nc1cccnn1)N1CCC(=Cc2cccc(Oc3ccc(C(F)(F)F)cn3)c2)CC1 | cell-free assay, competition with immobilised ligand | 1 µM | remaining binding | 97%
CCN(CC)c1ccc(C2=NNC(=O)CC2C)cc1[N+](=O)[O-] (stereo not shown) | enzyme activity, inhibitor | 10 µM | remaining activity | 6%
CC(C)c1ccc(NC(=O)c2cccs2)c(-c2nc3ccccc3[nH]c2=O)c1 | enzyme activity, inhibitor | 1 µM | activity vs control | 105%
Cn1nc(C(F)(F)F)cc1-c1cnc(N2CCc3cc(S(=O)(=O)Nc4c(F)cc(Cl)cc4F)cc(N4CCCC4=O)c32)nc1 | cell-free assay, competition with immobilised ligand | 1 µM | remaining binding | 90%
Cc1cnc(NC2CCOCC2)nc1-n1cnc(C(=O)NC(CN)c2cc(F)cc(Cl)c2)c1 (stereo not shown) | enzyme activity, inhibitor, radiometric | 1 µM | remaining activity | 92%
CCCOc1ccc([C@@H]2[C@@H](C(=O)O)[C@H](c3ccc4c(c3)OCO4)CN2CC(=O)Nc2c(CC)cccc2CC)cc1 | cell-free assay, competition with immobilised ligand | 1 µM | remaining binding | 100%
Oc1ccc(-c2nc(-c3ccncc3)c(-c3ccc(F)cc3)[nH]2)cc1 | cell-free assay | 0.5 µM | remaining signal | 104%
